High-throughput results from PubChem BioAssay.
Hep lipid drop – modulators of hepatic lipid droplet formation; AML12 mouse hepatocytes, oleate lipid droplets, BODIPY imaging; 240,000 tested, 0.4% active; inhibition, % at 6.5 µM;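 active = lipid droplet intensity inhibited by at least 50%, with more than 500 cells counted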
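Assay system: AML12 mouse liver cells | Compound: 6.5 µM single-point dosing | Schedule: Overnight exposure | Technique: Fluorescence imaging, 20x objective, two fields per well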
MEKK2 WT-MEK5 – raises or lowers MEK5 binding to wildtype human MEKK2 PB1 domain; Q9Y2U5; bead flow cytometry, Alexa488-MEK5 binding to MEKK2 WT; actives lie on both sides; binding response (% of control), % at 10 µM; 290,000 tested, 1.1% active; AID 1531; in the data active = binding response below about 67% or above about 130%
MEKK2 mut-MEK5 – signal of MEK5 binding to mutant human MEKK2 PB1 domain; bead flow cytometry, Alexa488-MEK5 binding to MEKK2 mutant; percent response, % at 10 µM; 290,000 tested, 0.35% active; in the data active = percent response above about 24%, passing the limit was not always enough
MEKK3 PB1 HTS – raises or lowers MEK5 binding to the human MEKK3 PB1 domain; bead-based flow cytometry, Alexa488-MEK5 binding to MEKK3; actives lie on both sides; 0 = blocked by unlabeled MEK5, 100 = vehicle; binding response (% of control), % at 10 µM; 290,000 tested, 1.4% active;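 active = binding response more than 3 SD above or below the average of its plate-row segment, actives on both sides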;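 note: Alexa488 bead fluorescence after subtracting the streptavidin-only scavenger bead signal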
Target sequence (Q99759 whole entry, looked up, the tested form may be a part): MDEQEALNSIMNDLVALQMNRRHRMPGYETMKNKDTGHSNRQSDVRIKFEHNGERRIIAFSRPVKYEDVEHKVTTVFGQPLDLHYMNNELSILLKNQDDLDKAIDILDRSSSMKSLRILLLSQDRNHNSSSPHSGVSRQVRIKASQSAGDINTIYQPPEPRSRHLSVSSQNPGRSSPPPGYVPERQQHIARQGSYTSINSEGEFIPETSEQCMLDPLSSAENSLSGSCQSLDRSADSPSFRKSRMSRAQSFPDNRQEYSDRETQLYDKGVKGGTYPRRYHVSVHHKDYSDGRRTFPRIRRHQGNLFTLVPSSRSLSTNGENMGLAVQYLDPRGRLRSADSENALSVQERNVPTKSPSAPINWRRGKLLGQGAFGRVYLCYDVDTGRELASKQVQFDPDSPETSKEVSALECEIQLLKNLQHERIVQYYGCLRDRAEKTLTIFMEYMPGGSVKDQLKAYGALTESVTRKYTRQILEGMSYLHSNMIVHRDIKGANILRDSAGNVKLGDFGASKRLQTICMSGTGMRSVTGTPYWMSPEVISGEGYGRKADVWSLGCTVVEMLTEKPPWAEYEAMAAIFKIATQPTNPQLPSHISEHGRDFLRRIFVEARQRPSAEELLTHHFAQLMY
MEKK2wt confirm – raises or lowers MEK5 binding to wildtype human MEKK2, retest; 5,900 tested, 2.4% active; shares compounds with MEKK3 PB1 HTS; bead flow cytometry, Alexa488-MEK5 binding to MEKK2 WT; actives lie on both sides; binding response (% of control), % at 10 µM; in the data active = binding response below about 16% or above about 210%; inactive = in between
MEKK2mut confirm – signal of MEK5 binding to mutant human MEKK2, retest; percent response, % at 10 µM; 5,900 tested, 2% active; shares compounds with MEKK3 PB1 HTS; bead flow cytometry, Alexa488-MEK5 binding to MEKK2 mutant; in the data active = percent response mostly above about 71%, no sharp cut-off; inactive = mostly below about 38%;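 note: higher means compound restores mutant binding toward wildtype level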
MEKK3 confirm – MEKK3-MEK5 PB1 inhibition, single concentration confirmation; shares compounds with MEKK3 PB1 HTS; bead flow cytometry, Alexa488-MEK5 binding to MEKK3; active compounds read low; 5,900 tested, 1.8% active; binding response (% of control), % at 10 µM;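 active = binding response below 72% of control, or above a set upper limit, though filed actives all read lower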;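 note: 100% = DMSO only wells and 0% = binding blocked by excess unlabeled MEK5; lower values mean stronger disruption of MEK5 binding to MEKK3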
Starred values were filed as active, the others as inactive; · = no result given; ! = a repeat was not active; [ ] = another dose, or the depositor's remark. This is a sample that favours compounds with a hit; in the whole collection about 2.6% have one here.

SMILES	Hep lipid drop	MEKK2 WT-MEK5	MEKK2 mut-MEK5	MEKK3 PB1 HTS	MEKK2wt confirm	MEKK2mut confirm	MEKK3 confirm
O=C(CCN1C(=O)/C(=C\c2cccs2)SC1=S)Nc1ccc(C(=O)O)cc1	-1.9	97.0	3.0	101.0	·	·	·
Cc1cc2nncn2c2ccccc12	7.4	84.0	-6.0	78.0*[inhibitor]	104.0	3.0	102.0
COc1ccc(-c2sc(Nc3ccccc3)n[n+]2-c2ccc(F)cc2)c(C)c1C	13.4	141.0*	37.0*	110.0	120.0	10.0	99.0
CCC12CN3CCN(CC(C3)/C1=N\NC(=O)Nc1ccccc1)C2	14.8	108.0	1.0	129.0*	103.0	5.0	103.0
COc1ccc(S(=O)(=O)N2CCC(C(=O)N3CCOCC3)CC2)cc1Cl	11.2	92.0	-8.0	99.0	·	·	·
CN1CCC(NCCC(c2ccc(F)cc2)c2ccc(Cl)cc2)CC1 (stereo not drawn)	-46.9	10.0*[inhibitor]	-49.0	4.0*[inhibitor]	150.0	37.0	106.0
Cc1ccc(CN2CCNC(=O)C2CC(=O)NC2CCCCCC2)cc1 (stereo not drawn)	-33.5	127.0	24.0*	108.0	143.0	36.0	107.0
Cc1cc(C)cc(C(=O)Oc2coc(CSc3nnc(NC(=O)C4CC4)s3)cc2=O)c1	-1.9	120.0	29.0	109.0	·	·	·
c1ccc(-c2cc3ccccc3nc2N2CCCC2)cc1	-18.1	98.0	-3.0	95.0	·	·	·
CCn1c(CNC(=O)c2ccccc2OC)nnc1SCC(=O)c1ccc(F)cc1	-1.1	101.0	-1.0	104.0	·	·	·
O=[N+]([O-])c1ccccc1CCc1cnc(Cl)s1	·	100.0	3.0	101.0	·	·	·
COC(=O)CS(=O)(=O)c1cccc2cccnc12	7.8	4.0*[inhibitor]	-60.0	3.0*[inhibitor]	90.0	-7.0	92.0
c1ccc(CN2CCC(Nc3ncnc4sccc34)CC2)cc1	4.7	129.0	51.0*	105.0	125.0	12.0	103.0
O=C(Nc1ccccc1)c1cc2ccccc2o1	-4.0	107.0	7.0	109.0	·	·	·
COc1ccc(NC(=S)NC2CC3CCCC(C2)N3C2CC2)cc1 (stereo not drawn)	2.3	127.0	7.0	135.0*	105.0	-2.0	102.0
O=C(NCc1ccc(Cl)cc1)c1cc(S(=O)(=O)N2CCCCC2)c[nH]1	-10.2	97.0	2.0	97.0	·	·	·
CCCc1nc(SCC(=O)Nc2nnc(CC)s2)c2c(C)c(C)sc2n1	·	115.0	9.0	122.0*	99.0	3.0	100.0
CCN(CC)CCN(C(=O)c1ccc(C(=O)c2ccccc2)cc1)c1nc2c(OC)cccc2s1	-4.4	178.0*	42.0*	115.0	157.0	25.0	108.0
NC(=O)c1ccc(NC(=O)COC(=O)C2(c3ccccc3F)CCCC2)cc1	4.4	88.0	-2.0	73.0*[inhibitor]	100.0	1.0	103.0
Cc1ccc(NC(=O)Cn2ccc([N+](=O)[O-])n2)cc1C	13.8	103.0	0.0	102.0	·	·	·
OC(COc1cccc2ccccc12)CN1CCN(c2ccc(Cl)cc2)CC1 (stereo not drawn)	45.8	144.0*!	-2.0	102.0	113.0	8.0	105.0
O=S(=O)(Nc1nc2ccccc2nc1NCC1CCCO1)c1ccccc1 (stereo not drawn)	-9.2	70.0	-25.0	53.0*[inhibitor]	94.0	-7.0	96.0
C=CCn1c(COc2ccccc2)nc2ccccc21	-14.3	101.0	6.0	102.0	·	·	·
C#CCOCCOCCOCCNc1nc(N2CCN(C(=O)[C@H](CCCCN)n3cc([C@@H](N)CO)nn3)CC2)nc(N2CCN(C(=O)[C@H](Cc3ccc(O)cc3)n3cc([C@@H](N)CC(C)C)nn3)CC2)n1	0.0	117.0	10.0	96.0	·	·	·
COc1ccc(S(=O)(=O)N2CCC(C(=O)N3CCCCC3)CC2)cc1OC	·	121.0	6.0	130.0*	98.0	9.0	102.0
SMILES	Hep lipid drop	MEKK2 WT-MEK5	MEKK2 mut-MEK5	MEKK3 PB1 HTS	MEKK2wt confirm	MEKK2mut confirm	MEKK3 confirm
O=C1NC2(CCCC2)N=C1c1ccc(F)cc1	-5.0	118.0	4.0	122.0*	99.0	8.0	100.0
Cc1ccc(C(=O)NC(=S)Nc2nc(-c3cccc([N+](=O)[O-])c3)cs2)c(Cl)c1	18.5	51.0	-16.0	45.0*[inhibitor]	103.0	-2.0	103.0
COC(=O)c1cn(NC(=O)c2ccccc2[N+](=O)[O-])c(=O)c2ccccc12	6.5	96.0	0.0	99.0	·	·	·
CCN(CC)CCN(C(=O)c1ccc(C(=O)c2ccccc2)cc1)c1nc2cc3c(cc2s1)OCO3	-1.8	157.0*	31.0*	110.0	151.0	22.0	110.0
Fc1cc(Br)ccc1COc1ccc(-c2nnco2)cc1	-5.8	101.0	4.0	102.0	·	·	·
CCC(C)NCCOCCOc1ccc(C)cc1Br (stereo not drawn)	·	109.0	5.0	102.0	·	·	·
O=C(Nc1ccc2ccccc2c1)[C@@H]1C[C@H]1[C@@H](NP(=O)(c1ccccc1)c1ccccc1)c1ccccc1	42.8	94.0	-5.0	107.0	·	·	·
CCN(CC(=O)Nc1ccc(NC(C)=O)cc1)C(=O)c1n[nH]c(=O)c2ccccc12	-5.9	72.0	-34.0	55.0*[inhibitor]	100.0	4.0	103.0
CC1(N2CCOCC2)C(=O)c2ccccc2C1=O	43.3	103.0	0.0	109.0	·	·	·
CCCCCCCCCCOC(=O)Cn1c(COc2ccccc2)[n+](C)c2ccccc21	-111.9	226.0*	61.0*	113.0	230.0*	84.0*	114.0
Brc1ccc(-c2nnc(-c3cccnc3)c3conc23)cc1	·	78.0	-5.0	80.0*[inhibitor]	99.0	1.0	102.0
c1ccc(CSc2ccc(-c3cccs3)nn2)nc1	-8.4	103.0	0.0	105.0	·	·	·
CCc1ccccc1NC(=S)N=Nc1c(O)n(C)c2ccc(S(=O)(=O)N3CCOCC3)cc12	-11.9	90.0	-2.0	93.0	·	·	·
O=C(CC1C(=O)NCCN1CCCc1ccccc1)NCCc1ccccc1Cl (stereo not drawn)	-11.7	126.0	31.0*	102.0	146.0	21.0	103.0
N#CC1(c2ccccc2)CCCN1C(=O)c1ccc(Br)o1 (stereo not drawn)	·	105.0	0.0	108.0	·	·	·
CCn1c(C)[n+](Cc2ccccc2)c2ccc(Cl)cc21	-10.9	5.0*[inhibitor]	-46.0	3.0*[inhibitor]	100.0	4.0	103.0
